Screening data deposited in PubChem by several laboratories.
Most compounds without a hit are left out; they make up all but 1.6% or so of the library.
NOD2-RIPK2 inh: inhibitors of human NOD2-RIPK2 interaction. CHO BLA complementation NOD2-RIPK2, CCF4 ratio. inhibition, % at 4.98 µM. 360,000 tested, 0.38% active. AID 624267; in the data active means inhibition above about 21%;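 further: 0% = vehicle only and 100% = reference blocker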
Target sequence (O43353 whole entry, looked up): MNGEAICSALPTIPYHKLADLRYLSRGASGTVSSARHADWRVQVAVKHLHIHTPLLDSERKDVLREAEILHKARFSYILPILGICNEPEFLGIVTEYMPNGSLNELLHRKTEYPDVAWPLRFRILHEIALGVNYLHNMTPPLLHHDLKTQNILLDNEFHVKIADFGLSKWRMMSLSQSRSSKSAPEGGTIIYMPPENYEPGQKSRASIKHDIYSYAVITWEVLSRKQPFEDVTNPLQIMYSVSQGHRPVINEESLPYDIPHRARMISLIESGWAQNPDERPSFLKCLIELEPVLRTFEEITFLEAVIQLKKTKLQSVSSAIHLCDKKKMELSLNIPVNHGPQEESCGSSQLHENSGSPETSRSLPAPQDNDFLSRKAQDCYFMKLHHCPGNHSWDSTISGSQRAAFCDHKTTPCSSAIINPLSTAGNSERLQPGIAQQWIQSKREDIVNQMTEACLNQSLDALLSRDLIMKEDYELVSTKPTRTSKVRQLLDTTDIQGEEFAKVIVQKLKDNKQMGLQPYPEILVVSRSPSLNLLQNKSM
TLR9-MyD88 inh: inhibitors of human TLR9-MyD88 binding | inhibition, % at 4.98 µM | 340,000 tested, 0.21% active | AID 504734 | CHO BLA complementation TLR9-MyD88, CCF4 FRET ratio | Q9NR96+Q99836;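 active means inhibition above the mean over all tested compounds plus 3 SD, cut at about 21% in these data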;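 further: 0% = DMSO only wells and 100% = clavulanate BLA inhibitor control wells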
SR-BI uptake up: enhances SR-BI lipid uptake from DiI-HDL. 320,000 tested, 0.096% active. CHO ldlA[mSR-BI] cells, DiI-HDL uptake fluorescence, 3 h; 100 = double the neutral-control signal. activation, % at 12.5 µM. AID 504775;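 active means mean replicate activation of at least 60% and every replicate at or above 60%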;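 further: 0% = median plate neutral-control signal and 100% = twice that signal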
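system = CHO ldlA[mSR-BI] cells, LDL receptor-null, SR-BI overexpressing | medium = Ham's F12 with 0.5% BSA, HEPES 25 mM, pH 7.4 | probe or stimulus = DiI-HDL 10 µg/mL | compound dosing = single-point compound dose | incubation = compound exposure 3 h, 37 °C | technique = DiI fluorescence, bottom read | read-out = cell-associated DiI fluorescence as measure of HDL uptake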
TLR4-MyD88 BLA: TLR4-MyD88 interaction inhibition in cells | O00206+Q99836 | HeLa CL3-4 TLR4/MyD88 BLA complementation, FRET ratio | inhibition, % at 8.4 µM | 200,000 tested, 0.18% active; in the data active means inhibition above about 25%;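 further: 0% = vehicle and 100% = reference inhibitor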
Hep lipid drop: hepatic lipid droplet formation modulation; AID 1656; 240,000 tested, 0.4% active; AML12 mouse hepatocytes, oleate lipid droplets, BODIPY imaging; inhibition, % at 6.5 µM;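 active means lipid droplet intensity inhibited by at least 50%, with more than 500 cells counted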
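Test system: AML12 hepatocytes (mouse); reagent: oleate loading, 100 µM; dosing: one dose, 6.5 µM compound; incubation: overnight exposure; signal: fluorescence imaging, 20x objective, two fields per well; read-out basis: % inhibition of corrected integrated BODIPY droplet signal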
SR-BI DiI inh: mouse SR-BI HDL lipid transfer inhibition. Q61009. ldlA[mSR-BI] CHO cells, DiI-HDL uptake fluorescence, 3 h. inhibition, % at 12.5 µM. 320,000 tested, 0.96% active;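 active means mean replicate inhibition of at least 70% and a set share of replicates each scoring 70 or more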;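 further: 0% = median of neutral control wells and 100% = median of positive control wells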
Active calls of the source: *; / = no result given.

SMILES	NOD2-RIPK2 inh	TLR9-MyD88 inh	SR-BI uptake up	TLR4-MyD88 BLA	Hep lipid drop	SR-BI DiI inh
CCn1c(=O)c2cc(C(=O)NCCN3CCOCC3)sc2c2ccccc21	3	4	-88	-2	/	88*
C=CC[C@@H](CC(=O)N(CCO)Cc1ccccc1)C(=O)N[C@@H](C)COC(=O)[C@@H](CC=C)Cc1ccc(F)cc1	1	2	7	/	/	-7
COCCNC(=O)CSc1nc2cc(OC)c(OC)cc2c(=O)n1CCc1ccc(S(N)(=O)=O)cc1	-5	2	3	-13	-3	-3
COc1ccccc1CC(=O)Nc1cc2oc3ccccc3c2cc1OC	-8	-1	-87	-3	/	87*
Fc1ccc(COc2cccc(CNCc3ccncc3)c2)cc1	3	-1	6	-6	-7	-6
CCCCCCSc1ccc(-c2nc3ccc(Cl)cn3c2NCCCC)cc1OC	-1	10	-28	/	/	28
Cc1ccc(NC(=O)c2sc3nc4c(c(-c5ccco5)c3c2N)CCC4)cc1	10	18	-36	13	/	36
CC1CCN(c2nnc(-c3ccccc3)c3ccccc23)CC1	0	-5	-84	1	-1	84*
O=[N+]([O-])c1cccc(-c2cc(-c3cc(Br)ccc3O)[nH]n2)c1	5	-2	-86	/	-6	86*
CCN(CC(=O)Nc1c(F)cccc1F)C(=O)c1cc([N+](=O)[O-])ccc1N1CCCCC1	-1	8	-14	/	/	14
COc1cccc(NC(=O)c2ccnc(N3CCC(C(=O)NCc4cc(OC)ccc4OC)CC3)c2)c1	2	-1	-79	/	-2	79*
CCOc1cc(/C=N/NC(=O)c2cccc(S(=O)(=O)N3CCCC3)c2)ccc1OCC(=O)N(C)C	-38	-4	-41	/	/	41
COc1cccc(/C=N/NC(=O)c2[nH]c(C)c(C(=O)N/N=C/c3cccc(OC)c3O)c2C)c1O	-16	-5	-125	17	2	125*
O=C(Nc1cccc([N+](=O)[O-])c1)C1COc2ccccc2O1 (stereo unspecified)	6	5	21	/	8	-21
CCN(C(=O)c1ccc2c(Cl)c3c(nc2c1)CCC3)c1ccc(C)c(C)c1	-1	-3	-86	-1	0	86*
COc1cc(OC)c2c(-c3cccc(-c4ccc(CO)cc4)c3)cc(=O)oc2c1	23*	5	-54	/	/	54
C/C(=N\NC(=O)c1ccc(C)cc1)c1c(C)[nH]n(-c2ccccc2)c1=O	2	-16	-125	/	-11	125*
Cc1nc2cccc(C(=O)Oc3ccc([N+](=O)[O-])cc3)c2o1	0	-2	16	0	-28	-16
CCCCNc1c(-c2ccc(SC3CCCCC3)c(OC)c2)nc2ccc(Cl)cn12	9	11	-75	/	/	75*
CCc1nnc(N2C(=O)c3ccccc3C2(O)c2ccccc2)s1 (stereo unspecified)	3	2	19	/	4	-19
COc1ccc(-c2cc(C(=O)Nc3sc4c(c3C#N)CCCC4)c3ccccc3n2)cc1OC	-2	-1	-85	3	/	85*
CCOc1cc(NC(=O)c2ccccn2)c(OCC)cc1NC(=O)c1cccc(C)c1	-4	-3	-71	-27	-9	71*
COc1cc(OC)cc(C(=O)N[C@H](C(=O)OCC(=O)c2ccc(C)c([N+](=O)[O-])c2)C(C)C)c1	-1	-6	-48	/	/	48
Cc1ccc(-c2cc(C(=O)Nc3c(C)n(C)n(-c4ccccc4)c3=O)c3ccccc3n2)cc1	-6	-4	-74	/	/	74*
Cn1cccc1C(=O)NC(=O)COC(=O)CCNS(=O)(=O)c1ccc(Cl)cc1	-16	8	5	/	/	-5
SMILES	NOD2-RIPK2 inh	TLR9-MyD88 inh	SR-BI uptake up	TLR4-MyD88 BLA	Hep lipid drop	SR-BI DiI inh
CCN1CCSc2ccc(C(=O)Nc3ccc(NC(C)=O)cc3)cc21	7	3	-80	5	-6	80*
CCOC(=O)c1c(C)[nH]c(C(=O)OCC(=O)N(C)CC(=O)Nc2ccccc2Cl)c1C	6	-2	-33	/	/	33
COc1ccc(CC(=O)OCC(=O)NCc2ccccc2Cl)cc1OC	3	8	80*	-10	-4	-80
CCN(CC)C(=O)[C@H]1C[C@H](CC(=O)NCCC2=CCCCC2)C(=O)N2CCc3c([nH]c4ccc(Cl)cc34)[C@]12C	-11	3	-7	/	/	7
CC(C)CNS(=O)(=O)c1ccc(CCC(=O)Nc2cc(Cl)ccc2Oc2ccccc2)cc1	-2	-1	-14	5	40	14
COc1ccc(-c2nc(-c3ccccc3)c(-c3cc([N+](=O)[O-])ccc3C)[nH]2)cc1OC	6	-1	-59	-12	20	59
O=C(/C=C/NNC(=O)c1ccccc1O)c1ccccc1	3	-4	-114	/	-3	114*
CCn1c(CCC(=O)Nc2nc3c(s2)CCCC3)nc2cc(S(=O)(=O)N(C)C)ccc21	10	-3	-16	5	-5	16
COc1cccc(C2C=C(c3ccc(OC)cc3OC)Nc3nnnn32)c1 (stereo unspecified)	31*	46*	-49	8	/	49
Cc1oc(-c2ccccc2)cc1C(=O)Nc1ccccc1	8	7	/	4	-1	90*
COc1ccccc1N1CCN(C(=O)CCC(=O)N2CCN(c3ccc(F)cc3)CC2)CC1	4	-2	-45	/	-2	45
O=C(COC(=O)c1cc([N+](=O)[O-])ccc1N1CCOCC1)c1ccc(OC(F)F)cc1OC(F)F	0	9	-76	/	/	76*
Cc1cccc(N2CCc3c2nc2ccc(Br)cc2c3N)c1	2	-7	-91	6	4	91*
Cc1ccc(Cn2cc(/C=N/NC(=O)Cc3nnc(NC(=O)c4ccc(C)cc4)s3)c3ccccc32)cc1	-4	5	-78	8	5	78*
CCOC(=O)CCc1ccc(NC(=O)/C=C/c2ccc([N+](=O)[O-])o2)cc1	1	-8	-74	/	/	74*
CCOc1ccc(C(=O)Nc2cccc(C(=O)O)c2)cc1Cl	-4	-15	6	0	6	-6
COc1ccccc1C(=O)NCCNc1nc2cc(C)cc(C)c2cc1C#N	-12	-7	-110	/	-18	110*
O=C(c1ccsc1)N1CCCC(N2CCN(c3ccccc3F)CC2)C1 (stereo unspecified)	-4	-1	24	/	1	-24
CCCCCC(=O)Nc1nc(C)c(-c2csc(Nc3cc(OC)ccc3OC)n2)s1	-5	-13	-99	-24	/	99*
